A number with no mark means an inactive call. Records with an inconclusive call do not appear. Activity calls are given as the source filed them.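 The calls were made as follows, unless noted: active = RAM network inhibition above 8.4% in each of two replicates, 3 SD over the compound average; inconclusive = above 8.4% inhibition in only one replicate; inactive = 8.4% inhibition or less in each replicate.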
How the values were obtained:
[1] = OD615 S. cerevisiae growth inhibition, permissive medium, pilot counter-assay, permissive growth control for S. cerevisiae lifespan shortening project (AID 705;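 active = growth inhibition above 25% in both replicates, a cutoff set 3 SD above the mean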); details: OD615, 24 h, at 10 µM, hits give high values
In short: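 assay system = Saccharomyces cerevisiae strain carrying genetically modified DeaD replicative-lifespan system | technique = absorbance (optical density) at 615 nm | buffer or medium = permissive raffinose/galactose medium | timing = cells pre-grown 4 h, then 24 h compound exposure, 30 °C humidified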

[2] = Restrictive medium S. cerevisiae growth inhibition, OD615, pilot screen of yeast lifespan reduction project, restrictive growth control (AID 706;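 active = growth inhibition above a set limit, 3 SD over mean compound inhibition, in both replicates, cut at about 43% in these data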;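 also: modified DeaD lifespan yeast strain shifted to restrictive glucose medium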); details: OD615, 48 h, at 10 µM, hits give high values
In short: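 System: modified S. cerevisiae. Buffer or medium: CSMM-D glucose medium. Incubation: 4 h pre-growth plus 48 h compound exposure, 30 °C. Detection: absorbance (optical density) measured at 615 nm.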

[3] = viability gain of MRP-1-high H69AR cells under doxorubicin, pilot screen, MRP-1 activator project, CellTiter-Glo, duplicate (AID 807;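 active = viability increase at or above a cutoff of the median across tested compounds plus 3 SD, cut at about 8.5% in these data, passing the limit was not always enough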;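 also: compound pretreatment 18-22 h then 72 h combined with doxorubicin; 0% = doxorubicin alone and 100% = vehicle without doxorubicin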); details: H69AR viability with doxorubicin, CellTiter-Glo luminescence; at 10 µM; hits give high values
[4] = growth suppression of beta-catenin knockout HCT116, pilot screen, human colon tumor cells (AID 823;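 active = cell viability at or below a set limit in both duplicate runs, the limit being the all-compound median minus 4 SD, cut at about 23% in these data, passing the limit was not always enough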;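 also: 0% = wells killed by 20 µM Hyamine and 100% = untreated DMSO cell wells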); details: CellTiter-Glo, 60 h, at 10 µM, hits give low values
[5] = inhibitors of the yeast RAM network, pilot screen, dse1pr::URA3 reporter, 5-FOA selection (AID 869;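 active = inhibition over a set limit, the all-compound mean plus 3 SD, in both replicate runs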;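 also: 0% = DMSO wells with no growth and 100% = 10 µM 1-NA-PP1 with full growth; RAM network block rescues cells from 5-FOA so hits raise OD615 growth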); details: S. cerevisiae dse1pr::URA3 5-FOA growth, OD615, 2 d; at 10 µM; hits give high values; strain carries analog-sensitive mutant Cbk1 kinase
[6] = RAM signaling pathway blockade in yeast – S. cerevisiae, Pdr1DBD-CYC8 efflux-inhibited sensitized strain, primary screen (AID 1298);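 also: 0% = DMSO untreated cells without growth and 100% = 10 µM 1-NA-PP1 full growth; higher means more yeast growth rescued from 5-FOA killing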; details: S. cerevisiae cbk1-as DSE1-URA3 strain, 5-FOA growth OD615, 2 d; at 50 µM; hits give high values

Row | Structure (SMILES) | growth inhibition [1] [%] | growth inhibition [2] [%] | viability increase [3] [%] | viability [4] | inhibition [5] [%] | RAM network inhibition [6] [%]
1 | COC(=O)c1cc(=O)n(Cc2ccco2)c(=Nc2ccc(F)c(Cl)c2)s1 | -17.1 | -11.1 | -8.24 | 9.25% (active) | 2.19 | 10.1
2 | CCN(CC)c1ccc(NC(=O)c2ccc(NC(=O)C3CCCO3)cc2)c(C)c1 (stereo not given) | -6.83 | 3.42 | 1.38 | 94.8% | 0.965 | 6.65
3 | Cc1nn(CCO)c(C)c1Oc1ccccc1O | 6.79 | 4.62 | -1.47 | 102% | 1.96 | 1.86
4 | CC1(C)Cc2c(sc3c2c(=N)n(Cc2ccco2)c(=O)n3CC(=O)Nc2cccc(Cl)c2)CO1 | -9.23 | -8.69 | -6.27 | 75% | 3.25 | 5.15
5 | O=C(CN(CC(=O)N1CCOCC1)S(=O)(=O)c1ccc(Br)s1)N1CCOCC1 | 5.73 | -2.16 | -3.71 | 98% | -0.32 | 0.11
6 | COCC(=O)NC(C)c1nc2ccccc2[nH]1 (stereo not given) | -27.6 | -2.47 | -1.7 | 91.9% | 0.975 | 3.95
7 | CC(C)CC(NC(=O)C1CCC(C)CC1)C(=O)Nc1ccccn1 (stereo not given) | -11.7 | 2.61 | -1.42 | 92.9% | 0.5 | 3.07
8 | COc1cc(-c2nnn(CC#N)n2)ccc1OCc1ccccc1 | -6.28 | 9.63 | 0.59 | 94.5% | 1.28 | 1.51
9 | CN1c2ccccc2-c2nc3ccccc3n2C1c1ccccn1 (stereo not given) | -1.57 | -3.9 | -3.85 | 73.8% | 0.56 | 4.06
10 | CCOC(=O)c1cc(NC(=O)OC)c(C)nc1C | -4.66 | 4.23 | -2.65 | 106% | 0.81 | 3.38
11 | CCOc1cc(OCC)cc(C(=O)Nc2cccnc2)c1 | -12.6 | -12.7 | -1.99 | 100% | 1.77 | 4.32
12 | C(=N\c1nccs1)/c1c[nH]c2ccccc12 | -17.6 | 7.43 | -4.92 | 92.4% | 2.52 | 3.02
13 | S=c1nc(-c2ccccc2)n(CCCN2CCOCC2)c2c1CCCC2 | -2.74 | 23.8 | -4.35 | 103% | 0.18 | 3.63
14 | O=C(C1=C(O)C(=O)N(CCc2ccccc2)C1c1cccnc1)c1ccco1 (stereo not given) | -23.9 | -2.02 | -3.61 | 104% | 2.01 | 2.81
15 | O=c1[nH]n(-c2ncnc3c2cnn3-c2ccccc2)c(=O)c2ccccc12 | -3.32 | 13.1 | -2.9 | 101% | 1.52 | 2.07
16 | Cc1ccccc1C(=O)Nc1nnc(-c2ccc(F)cc2)o1 | -3.21 | 11.5 | -2.91 | 33% | 0.6 | 4.65
17 | Cc1ccc(C)c(S(=O)(=O)Nc2ccccc2C(=O)Nc2cc(C)on2)c1 | -32.7 | -4.75 | -3.6 | 77.3% | 2.54 | 6.23
18 | O=C(CS(=O)(=O)c1c[nH]c2ccccc12)Nc1ccc2c(c1)OCCO2 | -12.2 | -1.07 | -3.49 | 95.7% | 2.55 | 1.93
19 | Cc1c(C(=O)NCC2COc3ccccc3O2)oc2ccc(S(=O)(=O)N3CCOCC3)cc12 (stereo not given) | -22 | -8.28 | -2.13 | 42.2% | 3.01 | 6.17
20 | CCOC(=O)c1c(NC(=O)c2ccc(Cl)s2)sc(C)c1C | -6.9 | -11.2 | -8.89 | 12.6% (active) | 2.4 | 5.6

Row | Structure (SMILES) | growth inhibition [1] [%] | growth inhibition [2] [%] | viability increase [3] [%] | viability [4] | inhibition [5] [%] | RAM network inhibition [6] [%]
21 | Cn1c(/C(C#N)=C2/CCCCCN2)nc2ccccc21 | -8.98 | -2.55 | -2.4 | 89.6% | 0.395 | 1.35
22 | Cc1cc(C)n(-c2nnc(C)n2/N=C/c2ccccc2OCc2ccccc2Cl)n1 | -4.54 | -6.33 | -5.89 | 22.2% (active) | 1.27 | -2.2
23 | Cc1nc2nc(SCC(=O)N3CCOCC3)nn2c(C)c1Cc1c(F)cccc1Cl | -2.75 | 34 | -6.91 | 88.4% | 0.35 | 3.17
24 | CCOc1ccc(NC(=O)C2CC(C)=C(C)CC2C(=O)O)cc1 (stereo not given) | -13.3 | 2.49 | -1.85 | 99.1% | 1.79 | 1.67
25 | CCCCn1c(C(C)NC(=O)c2cccs2)nc2ccccc21 (stereo not given) | -10.5 | -2.79 | -3.37 | 89% | 1.42 | 3.28
26 | O=C(c1ccccn1)N1CCN(c2ccc(C(F)(F)F)cn2)CC1 | -20.7 | -2.59 | 0.37 | 96.5% | 1.64 | 3.84
27 | CCOC(=O)C1(c2csc(N)n2)COC(=O)C1 (stereo not given) | -11.9 | 0.175 | -0.78 | 96.8% | 2.44 | 2.75
28 | CC(=O)Nc1ccc(S(=O)(=O)N2CCC(c3nc4ccc(C)cc4[nH]3)CC2)cc1 | -24.1 | 2.08 | -3.15 | 51.2% | 1.47 | 9.15
29 | O=C(CS(=O)(=O)c1cn(Cc2cccc(F)c2)c2ccccc12)N1CCCCC1 | -12.9 | -2.79 | -3.96 | 73.2% | 2.04 | 3.64
30 | COCCNC(=O)c1cn(C)c(=O)c2cc(OC)c(OC)cc12 | -20.6 | -7.83 | -1.73 | 95.5% | 1.6 | 7.53
31 | COC(=O)c1ccc(NCC(=O)c2ccccc2)cc1 | -7.25 | -4.05 | -4.87 | 99.3% | 1.83 | 3.96
32 | N#Cc1c(-c2ccccc2)cc(-c2ccco2)c(C#N)c1N | -21.9 | -10.5 | -7.79 | 38.5% | 1.86 | 8.41
33 | CC1CCN(CCNC(=O)c2ccc(NC(=O)C3CCCO3)cc2)CC1 (stereo not given) | -16.1 | -2.63 | -1.69 | 103% | 1.95 | 3.74
34 | c1ccc(-n2ncc3c2ncn2c(C4CCCCC4)nnc32)cc1 | -12.6 | -6.54 | 0.09 | 96.1% | 1.33 | 2.45
35 | Cc1cccc(N2CCN(C(=O)c3ccc(NC(=O)C4CCCO4)cc3)CC2C)c1 (stereo not given) | -10.9 | 6.01 | -2.33 | 105% | 1.11 | 4.83
36 | Cc1ccnc(Sc2nc3c(c(=O)[nH]c(=O)n3C)n2CCCc2ccccc2)n1 | -17.7 | 2.31 | -2.18 | 91.8% | 1.6 | 1.4
37 | COc1ccc(-c2cc(NCCc3ccncc3)n3ncnc3n2)cc1 | -9.14 | 14.2 | -4.7 | 95.2% | 0.97 | 7.01
38 | COc1cc(OC)cc(C(=O)Nc2cc(NC(=O)c3ccco3)ccc2OC)c1 | -15.4 | 3.21 | -5.63 | 88.8% | 1.21 | 2.66
39 | CC(=O)NCCN=Cc1sc2ccccc2c1O | -8.43 | -2.56 | -2.42 | 92.6% | -0.315 | -0.37
40 | CSc1nc2c(c(=O)n1-c1ccccc1)SCC2 | -15.9 | -8.25 | -2.76 | 98.3% | 0.775 | 0.21

Reference: PubChem BioAssay
